Each compound was assayed on Trypanosoma cruzi (assay: Percentage of activity against Trypanosoma cruzi at 6.25 uM Concentration). Conditions: not given.
Format: functional
Summary of the method: (§1)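 Mouse peritoneal macrophages, 30 000/well, infected after 24 h with about 100 000 T. cruzi trypomastigotes per well plus 2-fold drug dilutions (12.5–1.56 µM). Incubated 4 days at 37 °C, 5% CO2. Methanol-fixed, Giemsa-stained and scored microscopically as % reduction of total parasite load (free trypomastigotes plus intracellular amastigotes) versus untreated controls.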

Row | Compound | Reduction of T. cruzi parasite load
1 | COc1ccc2nc3cc(Cl)ccc3c(NCCCN(CCCNc3c4ccc(Cl)cc4nc4ccc(OC)cc34)C(=O)CCC(=O)N3CCOCC3)c2c1 | 0%
2 | COc1ccc2nc3cc(Cl)ccc3c(NCCN(CCNc3c4ccc(Cl)cc4nc4ccc(OC)cc34)C(=O)C(C)NC(=O)OC(C)(C)C)c2c1 (centres undefined) | 40%

What follows are compounds tested on Trypanosoma brucei (assay: Percentage of activity against Trypanosoma brucei at 1.56 uM). Conditions: not given.
Format: functional
Summary of the method: (§2)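 Bloodstream-form T. brucei in HMI-9 medium, 10 000 parasites/well, exposed to 12.5, 6.25, 3.13 and 1.56 µM drug for 4 days. Read-out is % inhibition of parasite multiplication. Macrophage toxicity judged on mouse primary peritoneal macrophages.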

Row | Compound | Percent inhibition of parasite multiplication
3 | COc1ccc2nc3cc(Cl)ccc3c(NCCCN(CCCNc3c4ccc(Cl)cc4nc4ccc(OC)cc34)C(=O)CCC(=O)N3CCOCC3)c2c1 | 100%
4 | COc1ccc2nc3cc(Cl)ccc3c(NCCN(CCNc3c4ccc(Cl)cc4nc4ccc(OC)cc34)C(=O)C(C)NC(=O)OC(C)(C)C)c2c1 (centres undefined) | 99%

The compounds below were run on Leishmania infantum (assay: Percentage of activity against Leishmania infantum at 1.56 uM). Conditions: not given.
Format: functional
Summary of the method: (§3)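 Starch-stimulated mouse peritoneal macrophages, 30 000/well, infected after 24 h with spleen-derived L. infantum amastigotes (10:1) together with 2-fold drug dilutions (12.5–1.56 µM). Incubated 7 days at 37 °C, 5% CO2. Wright-stained slides scored microscopically as % reduction of total parasite load or of infected macrophages. Uninfected treated cultures judged microscopically for macrophage toxicity.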

Row | Compound | Antileishmanial activity (% reduction of parasite load)
5 | COc1ccc2nc3cc(Cl)ccc3c(NCCCN(CCCNc3c4ccc(Cl)cc4nc4ccc(OC)cc34)C(=O)CCC(=O)N3CCOCC3)c2c1 | 0%
6 | COc1ccc2nc3cc(Cl)ccc3c(NCCN(CCNc3c4ccc(Cl)cc4nc4ccc(OC)cc34)C(=O)C(C)NC(=O)OC(C)(C)C)c2c1 (centres undefined) | 0%

The compounds below were run on Leishmania infantum (assay: Percentage of activity against Leishmania infantum 6.25 uM). Conditions: not given.
Format: functional
Summary of the method: as §3

Row | Compound | Antileishmanial activity (% reduction of parasite load)
7 | COc1ccc2nc3cc(Cl)ccc3c(NCCCN(CCCNc3c4ccc(Cl)cc4nc4ccc(OC)cc34)C(=O)CCC(=O)N3CCOCC3)c2c1 | 0%
8 | COc1ccc2nc3cc(Cl)ccc3c(NCCN(CCNc3c4ccc(Cl)cc4nc4ccc(OC)cc34)C(=O)C(C)NC(=O)OC(C)(C)C)c2c1 (centres undefined) | 60%

What follows are compounds tested on Trypanosoma brucei (assay: Percentage of activity against Trypanosoma brucei at 6.25 uM). Conditions: not given.
Format: functional
Summary of the method: as §2

Row | Compound | Inhibition of parasite multiplication
9 | COc1ccc2nc3cc(Cl)ccc3c(NCCCN(CCCNc3c4ccc(Cl)cc4nc4ccc(OC)cc34)C(=O)CCC(=O)N3CCOCC3)c2c1 | 100%
10 | COc1ccc2nc3cc(Cl)ccc3c(NCCN(CCNc3c4ccc(Cl)cc4nc4ccc(OC)cc34)C(=O)C(C)NC(=O)OC(C)(C)C)c2c1 (centres undefined) | 100%

The compounds below were run on Plasmodium falciparum (assay: In vitro sensitivity for Plasmodium falciparum FcB1R). Conditions: not given.
Format: functional, organism-based
Summary of the method: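 Asynchronous P. falciparum cultures in human erythrocytes (0.5% parasitemia, 1% haematocrit) exposed to serially diluted drug for 24 h at 37 °C. [3H]hypoxanthine (0.5 µCi/well) then added for a further 24 h. Uptake compared with drug-free controls on the same plate. IC50 taken from the concentration–response curve, averaged over independent experiments. DMSO ≤0.1%.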

Row | Compound | IC50
11 | COc1ccc2nc3cc(Cl)ccc3c(NCCCN(CCCNc3c4ccc(Cl)cc4nc4ccc(OC)cc34)C(=O)CCC(=O)N3CCOCC3)c2c1 | 436 nM
12 | COc1ccc2nc3cc(Cl)ccc3c(NCCN(CCNc3c4ccc(Cl)cc4nc4ccc(OC)cc34)C(=O)C(C)NC(=O)OC(C)(C)C)c2c1 (centres undefined) | 109 nM

These compounds were tested on Leishmania infantum (assay: Percentage of activity against Leishmania infantum at 3.13 uM). Conditions: not given.
Format: functional
Summary of the method: as §3

Row | Compound | Percent antileishmanial activity (reduction of parasite load)
13 | COc1ccc2nc3cc(Cl)ccc3c(NCCCN(CCCNc3c4ccc(Cl)cc4nc4ccc(OC)cc34)C(=O)CCC(=O)N3CCOCC3)c2c1 | 0%
14 | COc1ccc2nc3cc(Cl)ccc3c(NCCN(CCNc3c4ccc(Cl)cc4nc4ccc(OC)cc34)C(=O)C(C)NC(=O)OC(C)(C)C)c2c1 (centres undefined) | 20%

Each compound was assayed on Trypanosoma brucei (assay: Percentage of activity against Trypanosoma brucei at 12.5 uM). Conditions: not given.
Format: functional
Summary of the method: as §2

Row | Compound | Inhibition of parasite multiplication
15 | COc1ccc2nc3cc(Cl)ccc3c(NCCCN(CCCNc3c4ccc(Cl)cc4nc4ccc(OC)cc34)C(=O)CCC(=O)N3CCOCC3)c2c1 | 100%
16 | COc1ccc2nc3cc(Cl)ccc3c(NCCN(CCNc3c4ccc(Cl)cc4nc4ccc(OC)cc34)C(=O)C(C)NC(=O)OC(C)(C)C)c2c1 (centres undefined) | 100%

What follows are compounds tested on MRC5 (assay: Cytotoxicity on MRC-5 cells at 3.13 uM). Conditions: Homo sapiens.
Format: functional
Summary of the method: (§4)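 MRC-5 human diploid embryonic lung cells seeded at 5 000/well, washed after 24 h, then given 2-fold drug dilutions (25, 12.5, 6.25, 3.13 µM) in RPMI + 5% FCS, final DMSO below 0.5%. Incubated 7 days at 37 °C, 5% CO2. MTT colorimetric read-out, scored as % reduction of absorbance at 540 nm versus untreated controls.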

Row | Compound | cytotoxicity at 3.13 µM
17 | COc1ccc2nc3cc(Cl)ccc3c(NCCCN(CCCNc3c4ccc(Cl)cc4nc4ccc(OC)cc34)C(=O)CCC(=O)N3CCOCC3)c2c1 | 0%
18 | COc1ccc2nc3cc(Cl)ccc3c(NCCN(CCNc3c4ccc(Cl)cc4nc4ccc(OC)cc34)C(=O)C(C)NC(=O)OC(C)(C)C)c2c1 (centres undefined) | 0%

Each compound was assayed on MRC5 (assay: Cytotoxicity on MRC-5 cells at 12.5 uM). Conditions: Homo sapiens.
Format: functional
Summary of the method: as §4

Row | Compound | cytotoxicity at 12.5 µM
19 | COc1ccc2nc3cc(Cl)ccc3c(NCCCN(CCCNc3c4ccc(Cl)cc4nc4ccc(OC)cc34)C(=O)CCC(=O)N3CCOCC3)c2c1 | 20%
20 | COc1ccc2nc3cc(Cl)ccc3c(NCCN(CCNc3c4ccc(Cl)cc4nc4ccc(OC)cc34)C(=O)C(C)NC(=O)OC(C)(C)C)c2c1 (centres undefined) | 0%

Each compound was assayed on Trypanosoma brucei (assay: Percentage of activity against Trypanosoma brucei at 3.13 uM). Conditions: not given.
Format: functional
Summary of the method: as §2

Row | Compound | Parasite growth inhibition
21 | COc1ccc2nc3cc(Cl)ccc3c(NCCCN(CCCNc3c4ccc(Cl)cc4nc4ccc(OC)cc34)C(=O)CCC(=O)N3CCOCC3)c2c1 | 100%
22 | COc1ccc2nc3cc(Cl)ccc3c(NCCN(CCNc3c4ccc(Cl)cc4nc4ccc(OC)cc34)C(=O)C(C)NC(=O)OC(C)(C)C)c2c1 (centres undefined) | 100%

Each compound was assayed on Trypanosoma cruzi (assay: Percentage of activity against Trypanosoma cruzi at 3.13 uM). Conditions: not given.
Format: functional
Summary of the method: as §1

Row | Compound | Reduction of T. cruzi parasite load
23 | COc1ccc2nc3cc(Cl)ccc3c(NCCCN(CCCNc3c4ccc(Cl)cc4nc4ccc(OC)cc34)C(=O)CCC(=O)N3CCOCC3)c2c1 | 0%
24 | COc1ccc2nc3cc(Cl)ccc3c(NCCN(CCNc3c4ccc(Cl)cc4nc4ccc(OC)cc34)C(=O)C(C)NC(=O)OC(C)(C)C)c2c1 (centres undefined) | 0%

These compounds were tested on MRC5 (assay: Cytotoxicity on MRC-5 cells at 6.25 uM). Conditions: Homo sapiens.
Format: functional
Summary of the method: as §4

Row | Compound | cytotoxicity at 6.25 µM
25 | COc1ccc2nc3cc(Cl)ccc3c(NCCCN(CCCNc3c4ccc(Cl)cc4nc4ccc(OC)cc34)C(=O)CCC(=O)N3CCOCC3)c2c1 | 0%
26 | COc1ccc2nc3cc(Cl)ccc3c(NCCN(CCNc3c4ccc(Cl)cc4nc4ccc(OC)cc34)C(=O)C(C)NC(=O)OC(C)(C)C)c2c1 (centres undefined) | 0%

The compounds below were run on Leishmania infantum (assay: In Vitro evaluation for the percentage of activity towards Leishmania infantum at 12.5 uM Concentration). Conditions: not given.
Format: functional
Summary of the method: as §3

Row | Compound | Percent inhibition of Leishmania infantum
27 | COc1ccc2nc3cc(Cl)ccc3c(NCCCN(CCCNc3c4ccc(Cl)cc4nc4ccc(OC)cc34)C(=O)CCC(=O)N3CCOCC3)c2c1 | 0%
28 | COc1ccc2nc3cc(Cl)ccc3c(NCCN(CCNc3c4ccc(Cl)cc4nc4ccc(OC)cc34)C(=O)C(C)NC(=O)OC(C)(C)C)c2c1 (centres undefined) | 90%

Each compound was assayed on MRC5 (assay: Cytotoxicity on MRC-5 cells at 25 uM). Conditions: Homo sapiens.
Format: functional
Summary of the method: as §4

Row | Compound | cytotoxicity at 25 µM
29 | COc1ccc2nc3cc(Cl)ccc3c(NCCCN(CCCNc3c4ccc(Cl)cc4nc4ccc(OC)cc34)C(=O)CCC(=O)N3CCOCC3)c2c1 | 60%
30 | COc1ccc2nc3cc(Cl)ccc3c(NCCN(CCNc3c4ccc(Cl)cc4nc4ccc(OC)cc34)C(=O)C(C)NC(=O)OC(C)(C)C)c2c1 (centres undefined) | 100%

These compounds were tested on Trypanosoma cruzi (assay: Percentage of activity against Trypanosoma cruzi at 12.5 uM). Conditions: not given.
Format: functional
Summary of the method: as §1

Row | Compound | T. cruzi parasite load reduction
31 | COc1ccc2nc3cc(Cl)ccc3c(NCCCN(CCCNc3c4ccc(Cl)cc4nc4ccc(OC)cc34)C(=O)CCC(=O)N3CCOCC3)c2c1 | 60%
32 | COc1ccc2nc3cc(Cl)ccc3c(NCCN(CCNc3c4ccc(Cl)cc4nc4ccc(OC)cc34)C(=O)C(C)NC(=O)OC(C)(C)C)c2c1 (centres undefined) | 60%

What follows are compounds tested on Trypanosoma cruzi (assay: Percentage of activity against Trypanosoma cruzi at 1.56 uM). Conditions: not given.
Format: functional
Summary of the method: as §1

Row | Compound | Parasite load reduction
33 | COc1ccc2nc3cc(Cl)ccc3c(NCCCN(CCCNc3c4ccc(Cl)cc4nc4ccc(OC)cc34)C(=O)CCC(=O)N3CCOCC3)c2c1 | 0%
34 | COc1ccc2nc3cc(Cl)ccc3c(NCCN(CCNc3c4ccc(Cl)cc4nc4ccc(OC)cc34)C(=O)C(C)NC(=O)OC(C)(C)C)c2c1 (centres undefined) | 0%

— ChEMBL document CHEMBL1133105, “Antimalarial, antitrypanosomal, and antileishmanial activities and cytotoxicity of bis(9-amino-6-chloro-2-methoxyacridines): influence of the linker” (J Med Chem, 2000)
